Measured values published in ChEMBL document CHEMBL3600302, “A Ligand-Based Drug Design. Discovery of 4-Trifluoromethyl-7,8-pyranocoumarin as a Selective Inhibitor of Human Cytochrome P450 1A2” (J Med Chem, 2015).
pKi: −log10 of the molar value.

How the values were obtained:
[1] = target: T1, Aryl hydrocarbon receptor (Homo sapiens, UniProt P35869); test: Activation of human AhR expressed in Saccharomyces cerevisiae MYA-3637 assessed as upregulation of cytochrome P450 expression at <10^-6 M by LacZ reporter assay; type: ADME
T1 sequence (P35869 whole entry): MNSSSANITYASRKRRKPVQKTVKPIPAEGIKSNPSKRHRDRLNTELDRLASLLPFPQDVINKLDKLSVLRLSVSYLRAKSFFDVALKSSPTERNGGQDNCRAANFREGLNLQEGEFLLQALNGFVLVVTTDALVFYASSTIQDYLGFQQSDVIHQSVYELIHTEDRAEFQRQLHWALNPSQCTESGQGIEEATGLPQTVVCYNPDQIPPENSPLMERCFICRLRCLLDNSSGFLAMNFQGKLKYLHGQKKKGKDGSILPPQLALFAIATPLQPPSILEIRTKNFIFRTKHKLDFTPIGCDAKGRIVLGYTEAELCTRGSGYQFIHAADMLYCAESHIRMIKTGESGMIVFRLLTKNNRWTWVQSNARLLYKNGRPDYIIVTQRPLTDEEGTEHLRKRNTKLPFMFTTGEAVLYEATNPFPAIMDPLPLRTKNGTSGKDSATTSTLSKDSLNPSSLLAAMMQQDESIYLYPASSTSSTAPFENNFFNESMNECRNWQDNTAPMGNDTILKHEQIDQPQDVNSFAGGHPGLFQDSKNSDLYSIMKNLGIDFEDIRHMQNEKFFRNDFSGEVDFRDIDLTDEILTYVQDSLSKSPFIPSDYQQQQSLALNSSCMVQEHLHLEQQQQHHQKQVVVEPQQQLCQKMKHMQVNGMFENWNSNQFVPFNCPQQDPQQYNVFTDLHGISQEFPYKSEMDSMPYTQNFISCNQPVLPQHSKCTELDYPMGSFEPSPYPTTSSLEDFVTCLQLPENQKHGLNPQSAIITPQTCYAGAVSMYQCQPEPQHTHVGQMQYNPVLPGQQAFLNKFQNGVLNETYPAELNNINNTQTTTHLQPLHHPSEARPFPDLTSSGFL
Method in brief: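 Yeast with integrated human AhR (GAL promoter) and lacZ reporter plasmid, grown on tryptophan-free synthetic minimal medium with galactose instead of glucose. Compounds in DMSO (1% v/v final) added to overnight culture in quadruplicate and left until next day. Abs600 read, then lysis buffer with sarcosyl, DTT and ONPG added. Abs405/Abs600 taken as activation. 10^-8 M βNF positive control. At least three repeats.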

Homo sapiens [2] = species on record: Homo sapiens; test: Selectivity ratio of Ki for human microsomal CYP1B1 to Ki for human microsomal CYP1A2
Method in brief: (§1)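 Microsomal P450 (final 5 nM) in 0.1 M potassium phosphate pH 7.6 with MgCl2 at 37 °C. Substrate final 5 µM: ethoxyresorufin for 1A1/1B1, methoxyresorufin for 1A2. […] Ki was taken as the x-intercept of Dixon plots (1/v0 vs [I]). Mean ± SD of three independent experiments. Selectivity ratios are ratios of these Ki.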

Cytochrome P450 1A2 [3] = target: T2, Cytochrome P450 1A2 (Homo sapiens, UniProt P05177); test: Inhibition of human microsomal CYP1A2-dependent methoxyresorufin-O-demethylase activity by spectrofluorimetric analysis in presence of NADPH regenerating solution
T2 sequence (P05177 whole entry): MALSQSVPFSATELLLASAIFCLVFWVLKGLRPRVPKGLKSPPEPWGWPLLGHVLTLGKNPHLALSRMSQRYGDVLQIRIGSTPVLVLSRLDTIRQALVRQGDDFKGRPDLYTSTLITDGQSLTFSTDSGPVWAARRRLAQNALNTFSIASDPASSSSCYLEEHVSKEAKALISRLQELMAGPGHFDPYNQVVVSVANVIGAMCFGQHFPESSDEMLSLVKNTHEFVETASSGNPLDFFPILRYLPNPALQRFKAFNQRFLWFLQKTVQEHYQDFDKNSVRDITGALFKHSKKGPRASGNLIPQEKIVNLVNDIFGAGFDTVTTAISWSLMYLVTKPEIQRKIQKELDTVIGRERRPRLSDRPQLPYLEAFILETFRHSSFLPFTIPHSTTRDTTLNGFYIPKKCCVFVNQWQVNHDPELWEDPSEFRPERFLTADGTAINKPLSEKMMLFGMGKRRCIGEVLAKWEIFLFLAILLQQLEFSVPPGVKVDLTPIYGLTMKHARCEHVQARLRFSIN
Method in brief: (§2)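 Microsomal P450 (final 5 nM) in 0.1 M potassium phosphate pH 7.6 with MgCl2 at 37 °C. Substrate final 5 µM: ethoxyresorufin for 1A1/1B1, methoxyresorufin for 1A2. Ki was taken as the x-intercept of Dixon plots (1/v0 vs [I]). Mean ± SD of three independent experiments. Selectivity ratios are ratios of these Ki.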

Cytochrome P450 1B1 = target: T3, Cytochrome P450 1B1 (Homo sapiens, UniProt Q16678); test: Inhibition of human microsomal CYP1B1-dependent ethoxyresorufin-O-deethylase activity by spectrofluorimetric analysis in presence of NADPH regenerating solution; method in brief: as §2
T3 sequence (Q16678 whole entry): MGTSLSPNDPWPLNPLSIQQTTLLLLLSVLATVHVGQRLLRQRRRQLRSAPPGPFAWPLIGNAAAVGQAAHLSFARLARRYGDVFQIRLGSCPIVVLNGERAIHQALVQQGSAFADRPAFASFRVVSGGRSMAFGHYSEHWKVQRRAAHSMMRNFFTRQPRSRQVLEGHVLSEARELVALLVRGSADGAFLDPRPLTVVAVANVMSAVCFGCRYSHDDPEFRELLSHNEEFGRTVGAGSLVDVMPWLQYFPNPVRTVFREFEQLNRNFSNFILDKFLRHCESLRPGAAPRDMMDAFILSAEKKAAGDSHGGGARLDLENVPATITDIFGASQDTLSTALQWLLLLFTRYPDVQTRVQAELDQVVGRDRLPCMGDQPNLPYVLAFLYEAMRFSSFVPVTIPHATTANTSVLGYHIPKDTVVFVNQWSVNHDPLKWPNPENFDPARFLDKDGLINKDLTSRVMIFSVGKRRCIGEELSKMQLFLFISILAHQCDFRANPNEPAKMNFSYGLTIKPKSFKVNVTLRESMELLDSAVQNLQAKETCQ

Cytochrome P450 1A2 [4] = target: T2, Cytochrome P450 1A2; test: Inhibition of CYP1A2-dependent methoxyresorufin-O-demethylase activity in human HepG2 cells at > 10^-6 M preincubated for 24 hrs followed by substrate addition measured at 10, 30, 60 mins by fluorescence assay; type: cell-based; details: hepg2, 1 h
Method in brief: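 HepG2 cells (DMEM, 10% FBS, 37 °C, 5% CO2), 2 × 10^5 per well, plated overnight. Exposed 24 h to compound at final 10^-4 to 10^-7 M in DMSO. 10^-5 M βNF positive control, DMSO blank. Then washed with PBS and given medium with 5 × 10^-6 M methoxyresorufin. Resorufin fluorescence (ex 535/em 585 nm) read at 10, 30, 60 min. Triplicate, three independent experiments, unpaired t test.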

Cytochrome P450 1A1 = target: T4, Cytochrome P450 1A1 (Homo sapiens, UniProt P04798); test: Inhibition of human microsomal CYP1A1-dependent ethoxyresorufin-O-deethylase activity by spectrofluorimetric analysis in presence of NADPH regenerating solution; method in brief: as §1
T4 sequence (P04798 whole entry): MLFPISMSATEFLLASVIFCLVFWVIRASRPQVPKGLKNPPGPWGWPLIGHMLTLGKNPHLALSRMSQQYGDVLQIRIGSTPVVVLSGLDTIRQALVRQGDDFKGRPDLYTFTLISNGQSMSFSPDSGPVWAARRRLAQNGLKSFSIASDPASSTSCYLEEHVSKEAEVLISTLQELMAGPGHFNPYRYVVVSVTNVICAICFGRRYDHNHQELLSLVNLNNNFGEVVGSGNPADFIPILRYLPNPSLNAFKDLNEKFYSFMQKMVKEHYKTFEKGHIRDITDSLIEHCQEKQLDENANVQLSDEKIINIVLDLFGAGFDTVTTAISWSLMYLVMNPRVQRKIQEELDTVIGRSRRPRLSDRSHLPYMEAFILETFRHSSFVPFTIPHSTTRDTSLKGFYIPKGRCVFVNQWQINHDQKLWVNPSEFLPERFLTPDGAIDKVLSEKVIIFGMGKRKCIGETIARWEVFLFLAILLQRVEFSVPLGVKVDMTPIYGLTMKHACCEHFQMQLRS

Cytochrome P450 1A2 [5] = target: T2, Cytochrome P450 1A2; test: Time-dependent inhibition of human microsomal CYP1A2-dependent methoxyresorufin-O-demethylase activity by spectrofluorimetric analysis in presence of NADPH regenerating solution
Method in brief: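 1A2 MROD run with NADPH at 0.0125, 0.025, 0.05 and 0.1 µM inhibitor, product monitored continuously over 6 min. Activity at different times came from first derivatives of product curves, expressed as % of control remaining. KI and limiting kinact were derived from the resulting linear plot.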

Homo sapiens [6] = species on record: Homo sapiens; test: Selectivity ratio of Ki for human microsomal CYP1A1 to Ki for human microsomal CYP1A2; method in brief: as §1
HepG2 = test: Cytotoxicity against human HepG2 cells assessed as cell viability up to 10^-5 M after 72 hrs by MTT assay; type: cell-based; details: hepg2, 72 h

With `O=c1cc(C(F)(F)F)c2ccc3c(c2o1)C=CCO3` as the molecule, how does the Activity [1] read?
Its Activity is “Not Active”.

And the Ratio Ki (Homo sapiens [2])?
Its Ratio Ki is 52.

What about the pKi (Cytochrome P450 1A2 [3]) of the same molecule?
Its pKi is 6.41.

What about the pKi (Cytochrome P450 1B1) of the same molecule?
The pKi was 4.69.

What about the “inhibition (INH)” value (Cytochrome P450 1A2 [4]) of the same molecule?
The value was “Active”.

What about the pKi (Cytochrome P450 1A1) of the same molecule?
The pKi was 4.22.

And the TDI (Cytochrome P450 1A2 [5])?
The TDI was “Not Active”.

What about the Ratio Ki (Homo sapiens [6]) of the same molecule?
The Ratio Ki was 155.

And the Activity (HepG2)?
Its Activity is “Non-toxic”.
